Test results published in ChEMBL document CHEMBL1126099, “Synthesis and biological characterization of alpha-(4-fluorophenyl)-4-(5-fluoro-2-pyrimidinyl)-1-piperazinebutanol and analogues as potential atypical antipsychotic agents” (J Med Chem, 1992).
Activity calls are given as the source filed them. The rule behind the calls is not given here.

Experiments:
[1] = target: T1, Adrenergic receptor alpha-1 (Rattus norvegicus, UniProt P15823+P23944+P43140); experiment: Inhibition of [3H]WB-4101 binding to rat cortical Alpha-1 adrenergic receptor in vitro; type: protein assay
T1 sequence (P15823 whole entry): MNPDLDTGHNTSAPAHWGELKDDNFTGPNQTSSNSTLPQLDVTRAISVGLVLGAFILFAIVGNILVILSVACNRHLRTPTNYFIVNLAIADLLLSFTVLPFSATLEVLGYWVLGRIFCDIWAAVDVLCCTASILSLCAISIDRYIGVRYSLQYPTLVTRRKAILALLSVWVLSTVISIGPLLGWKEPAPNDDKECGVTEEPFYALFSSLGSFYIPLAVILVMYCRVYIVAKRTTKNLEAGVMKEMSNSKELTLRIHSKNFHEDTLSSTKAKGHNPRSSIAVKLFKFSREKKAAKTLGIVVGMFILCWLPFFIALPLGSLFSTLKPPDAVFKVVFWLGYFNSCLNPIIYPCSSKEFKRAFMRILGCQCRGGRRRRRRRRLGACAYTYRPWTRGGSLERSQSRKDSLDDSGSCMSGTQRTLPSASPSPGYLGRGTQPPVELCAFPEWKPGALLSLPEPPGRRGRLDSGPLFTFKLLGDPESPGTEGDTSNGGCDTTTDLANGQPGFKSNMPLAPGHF
T1 sequence (P23944 whole entry): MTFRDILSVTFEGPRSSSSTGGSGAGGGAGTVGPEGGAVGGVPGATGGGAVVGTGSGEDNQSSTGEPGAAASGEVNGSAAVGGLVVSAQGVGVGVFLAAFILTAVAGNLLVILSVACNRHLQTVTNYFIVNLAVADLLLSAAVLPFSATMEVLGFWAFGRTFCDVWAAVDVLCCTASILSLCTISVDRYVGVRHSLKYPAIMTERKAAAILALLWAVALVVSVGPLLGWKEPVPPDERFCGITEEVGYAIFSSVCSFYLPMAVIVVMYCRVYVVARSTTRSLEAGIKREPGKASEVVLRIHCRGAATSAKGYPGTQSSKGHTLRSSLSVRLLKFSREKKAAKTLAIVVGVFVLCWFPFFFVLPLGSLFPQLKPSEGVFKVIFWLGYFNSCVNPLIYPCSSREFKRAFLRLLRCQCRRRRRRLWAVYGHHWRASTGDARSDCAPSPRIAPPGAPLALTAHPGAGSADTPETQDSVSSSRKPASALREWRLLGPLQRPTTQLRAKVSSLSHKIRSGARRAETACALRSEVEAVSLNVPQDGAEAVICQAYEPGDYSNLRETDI
T1 sequence (P43140 whole entry): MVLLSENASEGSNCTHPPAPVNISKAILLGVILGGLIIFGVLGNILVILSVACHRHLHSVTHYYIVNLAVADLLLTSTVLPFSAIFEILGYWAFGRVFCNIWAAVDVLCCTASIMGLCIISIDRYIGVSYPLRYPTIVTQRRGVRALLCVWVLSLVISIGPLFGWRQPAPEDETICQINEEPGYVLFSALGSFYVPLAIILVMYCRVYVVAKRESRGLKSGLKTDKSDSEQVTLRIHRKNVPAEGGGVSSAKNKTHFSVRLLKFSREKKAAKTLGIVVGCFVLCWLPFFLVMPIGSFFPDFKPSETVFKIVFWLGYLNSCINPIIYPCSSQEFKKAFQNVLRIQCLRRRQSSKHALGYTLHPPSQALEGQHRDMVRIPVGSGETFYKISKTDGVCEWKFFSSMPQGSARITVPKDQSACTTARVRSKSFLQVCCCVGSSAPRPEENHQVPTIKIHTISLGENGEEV
Procedure, shortened: (§1)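 Competition binding against tritiated radioligand. Test drug was run at five concentrations in a single experiment, and IC50 (nM) was derived from displacement.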

D(2) dopamine receptor = D(2) dopamine receptor (Rattus norvegicus, UniProt P61169); experiment: In vitro inhibitory against radioligand [3H]spiperone binding to rat striatal Dopamine receptor D2; procedure, shortened: as §1
Rattus norvegicus [2] = species on record: Rattus norvegicus; experiment: Effective peroral dose for inhibition of conditioned avoidance response in rats; type: functional; conditions: po
[3] = target: T2, Sigma non-opioid intracellular receptor 1 (Rattus norvegicus, UniProt Q9R0C9); experiment: Displacement of (+)-[3H]-3-PPP from rat cortical sigma site; procedure, shortened: as §1
Mus musculus [4] = species on record: Mus musculus; experiment: Effective dose for inhibition of norepinephrine induced lethality in mouse; type: functional
Mus musculus [5] = species on record: Mus musculus; experiment: Effective dose for inhibition of physostigmine induced lethality in mouse; type: functional
Rattus norvegicus [6] = experiment: Effective dose for reversal of trifluoperazine-induced catalepsy in rats; I=Inactive (ED50 mg/Kg); type: functional, organism-based
Rattus norvegicus [7] = experiment: Effective in vivo peroral dose against induction of catalepsy in rats; type: functional
Rattus norvegicus [8] = species on record: Rattus norvegicus; experiment: Effective dose for motor incoordination in rats was determined by rotarod method; type: functional
[9] = target: T2, Sigma non-opioid intracellular receptor 1; experiment: Compound was tested in vitro for its ability to displace radioligand (+)-[3H]-3-PPP from rat cortical sigma receptor
Rattus norvegicus [10] = species on record: Rattus norvegicus; experiment: Inhibition of apomorphine-induced stereotypy in rats via peroral route; type: functional; conditions: Rattus norvegicus, po; read-out: ED50
[11] = target: T1, Adrenergic receptor alpha-1; experiment: In vitro inhibitory concentration against radioligand [3H]WB-4101 binding to rat cortical alpha-1 adrenergic receptor; type: protein assay
Rattus norvegicus [12] = species on record: Rattus norvegicus; experiment: Effective dose for ethanol potentiation in rats; type: functional
Rattus norvegicus [13] = species on record: Rattus norvegicus; experiment: Effective dose for inhibition of spontaneous motor activity in rats; type: functional
[14] = target: T1, Adrenergic receptor alpha-1; experiment: Inhibitory concentration against radioligand [3H]-WB- 4101 binding to rat cortical Alpha-1 adrenergic receptor; type: protein assay; procedure, shortened: as §1
Rattus norvegicus [15] = experiment: Bmax (D2 receptor number) was determined after peroral administration of 15 mg/Kg in rats qd for 29 days; type: functional
Procedure, shortened: (§2)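 Rats dosed orally once daily for 29 days with vehicle or test drug. Striatal D2 receptor number (Bmax, fmol/mg protein) and affinity (KD, pM) were then measured. Values are mean ± SEM for the number of preparations, with significance versus vehicle by Student's t-test (p < 0.05).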

Rattus norvegicus [16] = experiment: Bmax (D2 receptor number) was determined after peroral administration of 30 mg/Kg in rats qd for 29 days; type: functional; procedure, shortened: as §2
Rattus norvegicus [17] = experiment: Effect of chronic administration at a peroral dose of 30 mg/Kg qd for 29 days on D2 receptor binding in rat striata; type: functional, organism-based; procedure, shortened: as §2
Rattus norvegicus [18] = experiment: Effect of chronic administration at a peroral dose of 15 mg/Kg qd for 29 days on D2 receptor binding in rat striata; type: functional, organism-based; procedure, shortened: as §2
[19] = Rattus norvegicus, po, read-out: ED50

T2 sequence (Q9R0C9 whole entry): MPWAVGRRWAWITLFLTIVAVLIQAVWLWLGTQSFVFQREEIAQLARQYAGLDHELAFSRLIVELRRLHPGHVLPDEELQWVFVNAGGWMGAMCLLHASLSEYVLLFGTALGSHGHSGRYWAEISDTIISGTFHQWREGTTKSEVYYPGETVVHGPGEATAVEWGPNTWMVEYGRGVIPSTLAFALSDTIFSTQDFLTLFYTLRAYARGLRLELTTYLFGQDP
Chain of D(2) dopamine receptor (P61169 whole entry): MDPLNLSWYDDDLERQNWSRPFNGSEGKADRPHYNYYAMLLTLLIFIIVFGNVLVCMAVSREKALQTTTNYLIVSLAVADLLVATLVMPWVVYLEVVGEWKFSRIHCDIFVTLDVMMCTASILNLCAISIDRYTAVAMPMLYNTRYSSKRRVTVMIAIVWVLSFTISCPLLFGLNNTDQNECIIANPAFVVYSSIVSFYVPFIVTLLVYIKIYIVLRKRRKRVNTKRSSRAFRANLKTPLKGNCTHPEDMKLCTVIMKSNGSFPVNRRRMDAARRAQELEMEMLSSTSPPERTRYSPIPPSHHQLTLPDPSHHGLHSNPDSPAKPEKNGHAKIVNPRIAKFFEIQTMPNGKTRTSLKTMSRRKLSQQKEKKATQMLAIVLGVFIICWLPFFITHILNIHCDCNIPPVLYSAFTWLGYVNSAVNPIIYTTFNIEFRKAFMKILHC

Structure (SMILES) | IC50 [1] | IC50 (D(2) dopamine receptor) | ED50 (Rattus norvegicus [2]) | IC50 [3] | ED50 (Rattus norvegicus [7]; [19]) | ED50 (Rattus norvegicus [10]) | further results
NC(CCCN1CCN(c2ncc(F)cn2)CC1)c1ccc(F)cc1 (stereo unspecified) | 446 nM | > 1000 nM | > 100 mg/kg | ~1000 nM |  |  | 
CN1CCN(C2=Nc3cc(Cl)ccc3Nc3ccccc32)CC1 [CLOZAPINE] |  |  |  |  | > 200 mg/kg |  | ED50 (Mus musculus [4]): 3.5 mg/kg; ED50 (Mus musculus [5]): 5.4 mg/kg; Activity (Rattus norvegicus [6]): inactive; ED50 (Rattus norvegicus [8]): 7.9 mg/kg; IC50 [9]: > 1000 nM
Fc1ccc(/C=C(\CCN2CCN(c3ncc(F)cn3)CC2)c2ccc(F)cc2)cc1 | 756 nM | 8800 nM | > 100 mg/kg | > 1000 nM |  |  | 
O=C(CCCN1CCN(c2ncccn2)CC1)c1ccc(F)cc1 | 6 nM | 679 nM | 25.3 mg/kg | 430 nM | > 100 mg/kg | 21.6 mg/kg | 
O=C(CCN1CCN(c2ncc(F)cn2)CC1)c1ccc(F)cc1 |  |  | > 100 mg/kg |  |  | > 100 mg/kg | IC50 [11]: 523 nM; IC50 [9]: 69 nM
CCC(O)(CCCN1CCN(c2ncc(F)cn2)CC1)c1ccc(F)cc1 (stereo unspecified) | > 1000 nM | 3750 nM | 48.5 mg/kg | 370 nM | > 100 mg/kg | > 50 mg/kg | 
OC(CCCN1CCN(c2ncccn2)CC1)c1ccc(F)cc1 (stereo unspecified) | 162 nM | 1380 nM | 25 mg/kg | 130 nM | > 100 mg/kg | 32.3 mg/kg | 
COc1nc(N2CCN(CCCC(O)c3ccc(F)cc3)CC2)ncc1F (stereo unspecified) | 180 nM | 3940 nM | 40.8 mg/kg | 24 nM | 79.2 mg/kg | 54 mg/kg | 
O=C(CCCN1CCN(c2ncc(Br)cn2)CC1)c1ccc(F)cc1 | 72 nM | 2190 nM | > 100 mg/kg | 85 nM |  |  | 
Oc1nc(N2CCN(CCCC(O)c3ccc(F)cc3)CC2)ncc1F (stereo unspecified) | > 1000 nM | > 1000 nM | > 100 mg/kg | > 1000 nM |  | > 100 mg/kg | 
CSc1ccc2c(c1)N(CCC1CCCCN1C)c1ccccc1S2 (stereo unspecified) [THIORIDAZINE] |  |  |  | 750 nM |  | 280 mg/kg | ED50 (Mus musculus [4]): 2.2 mg/kg; ED50 (Mus musculus [5]): 45 mg/kg; Activity (Rattus norvegicus [6]): inactive; ED50 (Rattus norvegicus [12]): 56 mg/kg; ED50 (Rattus norvegicus [13]): 33 mg/kg; ED50 (Rattus norvegicus [8]): 20 mg/kg
O/N=C(\CCCN1CCN(c2ncc(F)cn2)CC1)c1ccc(F)cc1 | 22 nM |  | > 100 mg/kg | 81 nM |  |  | 
OC(CCCN1CCN(c2ncc(F)cn2)CC1)c1ccc(F)cc1 (stereo in doubt; 16) [BMY-14802] | 520 nM |  |  |  |  | 33 mg/kg | IC50 [14]: 460 nM; ED50 (Mus musculus [4]): > 100 mg/kg; ED50 (Mus musculus [5]): > 100 mg/kg; Bmax (Rattus norvegicus [15]): 233 fmol/mg protein; Bmax (Rattus norvegicus [16]): 212 fmol/mg protein; ED50 (Rattus norvegicus [7]): >100 mg/kg; ED50 (Rattus norvegicus [12]): 20.1 mg/kg; ED50 (Rattus norvegicus [13]): 87.3 mg/kg; ED50 (Rattus norvegicus [8]): 43.5 mg/kg; Kd (Rattus norvegicus [17]): 0.101 nM; Kd (Rattus norvegicus [18]): 0.121 nM
OC(CCCN1CCN(c2ncc(Cl)cn2)CC1)c1ccc(F)cc1 (stereo unspecified) | 1420 nM | 5660 nM | 87.1 mg/kg | 22 nM | 148 mg/kg | > 100 mg/kg | 
